Experimental data reported in ChEMBL document CHEMBL3045676, “Anti-tobacco mosaic virus (TMV) Quassinoids from Brucea javanica (L.) Merr” (J Agric Food Chem, 2010).
Calls of active or inactive are those of the source. No cut-off for these calls is given here.

How the values were obtained:
Tobacco mosaic virus [1] = test: In vivo antiviral activity against Tobacco mosaic virus strain U1 (TMV) infected left side of Nicotiana glutinosa leaves assessed as decrease in local lesion numbers at 10 uM co-incubated with virus for 30 min before inoculation onto leaves measured at 3-4 days after viral challenge by half-leaf method; assay type: functional
How it was run: (§1)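 Half-leaf test on N. glutinosa at the 5-6-leaf stage. Compound was dissolved in DMSO, diluted in water and mixed with TMV (32 μg/mL in 0.01 M PBS) for 30 min, then rubbed onto the left half-leaf; the right half received virus plus DMSO. Local lesions were counted after 3-4 days, with three repetitions. Inhibition % = (C−T)/C×100 using mean lesion counts. IC50 was taken from a 1.25-20 μM series.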

Tobacco mosaic virus [2] = test: In vivo antiviral activity against Tobacco mosaic virus strain U1 (TMV) infected left side of Nicotiana glutinosa leaves assessed as decrease in local lesion numbers at 5 uM co-incubated with virus for 30 min before inoculation onto leaves measured at 3-4 days after viral challenge by half-leaf method; assay type: functional; how it was run: as §1
Tobacco mosaic virus [3] = test: In vivo antiviral activity against Tobacco mosaic virus strain U1 (TMV) infected left side of Nicotiana glutinosa leaves assessed as decrease in local lesion numbers at 2.5 uM co-incubated with virus for 30 min before inoculation onto leaves measured at 3-4 days after viral challenge by half-leaf method; assay type: functional; how it was run: as §1
Tobacco mosaic virus [4] = test: In vivo antiviral activity against Tobacco mosaic virus strain U1 (TMV) infected left side of Nicotiana glutinosa leaves assessed as decrease in local lesion numbers at 20 uM co-incubated with virus for 30 min before inoculation onto leaves measured at 3-4 days after viral challenge by half-leaf method; assay type: functional; how it was run: as §1
Tobacco mosaic virus [5] = test: In vivo antiviral activity against Tobacco mosaic virus strain U1 (TMV) infected left side of Nicotiana glutinosa leaves assessed as decrease in local lesion numbers at 1.25 uM co-incubated with virus for 30 min before inoculation onto leaves measured at 3-4 days after viral challenge by half-leaf method; assay type: functional; how it was run: as §1
Tobacco mosaic virus [6] = test: In vivo antiviral activity against Tobacco mosaic virus strain U1 (TMV) infected left side of Nicotiana glutinosa leaves assessed as decrease in local lesion numbers co-incubated with virus for 30 min before inoculation onto leaves measured at 3-4 days after viral challenge by half-leaf method; assay type: functional, organism-based; how it was run: as §1
Tobacco mosaic virus [7] = test: Antiviral activity against Tobacco mosaic virus strain U1 (TMV) infected Nicotiana glutinosa leaves assessed as protective effect by decrease in local lesion number at 20 uM treated 6 hr prior to viral inoculation measured at 3-4 days after viral challenge; assay type: functional
How it was run: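 N. glutinosa plants pretreated with compound solutions (DMSO diluted in distilled water) or DMSO solution for 6 h, then inoculated with TMV and kept in an insect-free greenhouse 3-4 days until local lesions were visible; inhibition rate calculated from local lesion counts.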

Tobacco mosaic virus [8] = test: Antiviral activity against Tobacco mosaic virus strain U1 (TMV) infected Nicotiana tabacum cv. K326 leaves assessed as decrease in Tobacco mosaic virus coat protein level at 20 uM at 25 degC treated at 6 hr after viral inoculation measured after 48 hr by leaf disk method/western blot analysis; assay type: functional, organism-based
How it was run: (§2)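 N. tabacum cv. K326 leaves (5-6-leaf stage) mechanically inoculated with TMV (32 μg/mL in 0.01 M PBS). After 6 h, 1 cm disks without major veins were cut and floated on compound solution, with DMSO negative control and ningnanmycin positive control, at 25 °C for 48 h. Coat protein was then detected by SDS-PAGE and Western blot with polyclonal anti-TMV antibody and AP-conjugated anti-rabbit IgG using NBT/BCIP; samples run in duplicate.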

Tobacco mosaic virus [9] = test: Antiviral activity against Tobacco mosaic virus strain U1 (TMV) infected Nicotiana tabacum cv. K326 leaves assessed as decrease in Tobacco mosaic virus coat protein level at 25 degC treated at 6 hr after viral inoculation measured after 48 hr by leaf disk method/western blot analysis; assay type: functional, organism-based; how it was run: as §2
Tobacco mosaic virus [10] = test: Ratio of ningnamycin IC50 to compound IC50 for Tobacco mosaic virus strain U1 (TMV) infected left side of Nicotiana glutinosa leaves by half-leaf method; assay type: functional
How it was run: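 Ratio of IC50 values from the half-leaf N. glutinosa lesion assay, with ningnanmycin as the reference compound. Virus (32 μg/mL) was premixed with compound for 30 min before inoculation, and lesions were counted after 3-4 days.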

| Compound | inhibition in vivo at 10 µM (Tobacco mosaic virus [1]) | inhibition in vivo at 5 µM (Tobacco mosaic virus [2]) | inhibition in vivo at 2.5 µM (Tobacco mosaic virus [3]) | inhibition in vivo at 20 µM (Tobacco mosaic virus [4]) | inhibition in vivo at 1.25 µM (Tobacco mosaic virus [5]) | IC50 (Tobacco mosaic virus [6]) | inhibition at 20 µM (Tobacco mosaic virus [7]) | inhibition (Tobacco mosaic virus [8]) | inhibition (Tobacco mosaic virus [9]) | Ratio IC50 (Tobacco mosaic virus [10]) |
| --- | --- | --- | --- | --- | --- | --- | --- | --- | --- | --- |
| COC(=O)[C@]12OC[C@]34[C@H]([C@@H](O)[C@@H]1O)[C@@]1(C)CC(=O)C(O[C@@H]5O[C@H](CO)[C@@H](O)[C@H](O)[C@H]5O)=C(C)[C@@H]1C[C@H]3OC(=O)[C@H](OC(=O)C=C(C)C)[C@@H]24 [Bruceoside-B] | 66.7% | 53.8% | 31.7% | 78.4% | 21.4% | 4.64 µM | 90.2% | Active | – | – |
| COC(=O)[C@]12OC[C@]34[C@H]([C@@H](O)[C@@H]1O)[C@@]1(C)C=C(O[C@@H]5O[C@H](CO)[C@@H](O)[C@H](O)[C@H]5O)C(=O)[C@@H](C)[C@@H]1C[C@H]3OC(=O)[C@H](OC(=O)/C=C(\C)C(C)(C)OC(C)=O)[C@@H]24 [Yadanzioside G] | – | – | – | 33.7% | – | – | – | Active | – | – |
| COC(=O)[C@]12OC[C@]34[C@H]([C@@H](O)[C@@H]1O)[C@@]1(C)CC(=O)C(O[C@@H]5O[C@H](CO)[C@@H](O)[C@H](O)[C@H]5O)=C(C)[C@@H]1C[C@H]3OC(=O)[C@H](OC(C)=O)[C@@H]24 [YADANZIOSIDE I] | 67.9% | 54.9% | 35.4% | 81.5% | 26.1% | 4.22 µM | – | Active | – | – |
| COC(=O)[C@@]12OC[C@]34[C@H]([C@@H](O)[C@@H]1O)[C@@]1(C)C=C(O[C@@H]5O[C@H](CO)[C@@H](O)[C@H](O)[C@H]5O)C(=O)[C@@H](C)[C@@H]1C[C@H]3OC(=O)[C@H](OC(=O)C=C(C)C)[C@@H]24 [BRUCEOSIDE A] | – | – | – | 24.1% | – | – | – | Active | – | – |
| COC(=O)[C@]12OC[C@]34[C@H]([C@@H](O)[C@@H]1O)[C@@]1(C)CC(=O)C(O[C@@H]5O[C@H](CO)[C@@H](O)[C@H](O)[C@H]5O)=C(C)[C@@H]1C[C@H]3OC(=O)[C@H](OC(=O)/C=C(\C)C(C)(C)O)[C@@H]24 [Yadanzioside L] | 64.3% | 53.3% | 35% | 73.8% | 20% | 4.86 µM | 54.4% | Active | – | – |
| COC(=O)[C@]12OC[C@]34[C@H]([C@@H](O)[C@@H]1O)[C@@]1(C)CC(=O)[C@H](O)[C@@H](C)[C@@H]1C[C@H]3OC(=O)[C@H](OC(=O)C=C(C)C)[C@@H]24 [JAVANICOLIDES E] | – | – | – | 52% | – | – | – | – | – | – |
| CC1=C[C@H](O[C@@H]2O[C@H](CO)[C@@H](O)[C@H](O)[C@H]2O)[C@@H](O)[C@]2(C)[C@H]3[C@@H](O)[C@H](O)[C@]4(C)OC[C@@]35[C@@H](C[C@@H]12)OC(=O)[C@H](O)[C@]54O [YADANZIGAN] | – | – | – | 30.6% | – | – | – | Active | – | – |
| COC(=O)[C@]12OC[C@]34[C@H]([C@@H](O)[C@@H]1O)[C@@]1(C)C=C(O[C@@H]5O[C@H](CO)[C@@H](O)[C@H](O)[C@H]5O)C(=O)[C@@H](C)[C@@H]1C[C@H]3OC(=O)[C@H](OC(C)=O)[C@@H]24 [YADANZIOSIDE F] | – | – | – | 31.1% | – | – | – | Active | – | – |
| CC1=CC(=O)[C@@H](O)[C@]2(C)[C@H]3[C@@H](O)[C@H](O)[C@]4(C)OC[C@@]35[C@@H](C[C@@H]12)OC(=O)[C@H](O)[C@]54O [BRUCEINE D] | 66.7% | 47.9% | 29.1% | 78.6% | 21.4% | 5.29 µM | 72.2% | Active | – | – |
| COC(=O)[C@]12OC[C@@]34[C@@H](CC5=C(C)C(=O)C(O)=C[C@]5(C)[C@H]3[C@@H](O)[C@@H]1O)OC(=O)[C@H](OC(C)=O)[C@@H]24 [DEDYDROBRUCEINE B] | – | – | – | 59.1% | – | – | – | Active | – | – |
| COC(=O)[C@]12OC[C@]34[C@H]([C@@H](O)[C@@H]1O)[C@@]1(C)CC(=O)C(O)=C(C)[C@@H]1C[C@H]3OC(=O)[C@H](OC(=O)C=C(C)C)[C@@H]24 [BRUSATOL] | 71.5% | 64.7% | 48.8% | 88.9% | 20% | 3.42 µM | 77.5% | Active | Dose-dependent effect | 34 |
| COC(=O)[C@@]12OC[C@]34[C@H]([C@@H](O)[C@@H]1O)[C@@]1(C)CC(=O)C(O)=C(C)[C@@H]1C[C@H]3OC(=O)[C@H](OC(C)=O)[C@@H]24 [BRUCEINE B] | 81.5% | 65.2% | 40.6% | 88.9% | 20.5% | 3.47 µM | 86.3% | Active | – | – |
| COC(=O)[C@]12OC[C@]34[C@H]([C@@H](O)[C@@H]1O)[C@@]1(C)CC(=O)[C@H](O)[C@@H](C)[C@@H]1C[C@H]3OC(=O)[C@H](OC(=O)/C=C(\C)C(C)(C)OC(C)=O)[C@@H]24 [JAVANICOLIDE F] | – | – | – | 52.1% | – | – | – | – | – | – |
| CNCC(=O)N[C@@H](CO)C(=O)N[C@H]1[C@H](O)[C@@H](O)[C@H](n2ccc(N)nc2=O)O[C@@H]1C(N)=O [NINGNANMYCIN] | 67.5% | 46.6% | 37.9% | 25.3% | 28% | – | – | – | – | – |
| COC1=C[C@@H](C)[C@@H]2C[C@H]3OC(=O)C[C@H]4[C@@H](C)[C@H](OC)[C@@H](O)[C@H]([C@@]2(C)C1=O)[C@@]34C | – | – | – | – | – | – | – | inactive | – | – |
| COC(=O)[C@]12OC[C@]34[C@H]([C@@H](O)[C@@H]1O)[C@@]1(C)[C@H](O)[C@@H](O)C=C(C)[C@@H]1C[C@H]3OC(=O)[C@H](OC(C)=O)[C@@H]24 [YADANZIOSIDE D] | 59.2% | 48.4% | 38.5% | 70.8% | 21.4% | 5.66 µM | – | Active | – | – |
| CC1=CC(=O)[C@@H](O)[C@]2(C)[C@H]3[C@@H](O)[C@H](O)[C@]4(CO)OC[C@@]35[C@@H](C[C@@H]12)OC(=O)[C@H](O)[C@]54O [YADANZIOLIDE A] | 58.7% | 46.1% | 39.2% | 75% | 22.4% | 5.5 µM | – | Active | – | – |
| CC1=C[C@H](O)[C@@H](O)[C@]2(C)[C@H]3[C@@H](O)[C@H](O)[C@@]4(C)OC[C@@]35[C@@H](C[C@@H]12)OC(=O)[C@H](O)[C@]54O [BRUCEINE E] | – | – | – | 28.7% | – | – | – | Active | – | – |
